According to ChEMBL document CHEMBL5126596, “Design and synthesis of a novel non peptide CN-NFATc signaling inhibitor for tumor suppression in triple negative breast cancer” (Eur J Med Chem, 2022):
Calls of active or inactive are those of the source. No cut-off for these calls is given here.

Key:
[1] = target: T1, Nuclear factor of activated T-cells, cytoplasmic 1 (Homo sapiens) (UniProt O95644); assay: Inhibition of NFATC activity in HEK293T cells at 5 to 50 uM preincubated for 2 hrs followed by ionomycin/phorbol 12-myristate 13-acetate stimulation and measured after 4 hrs by luciferase reporter assay; type: cell-based; conditions: dose 5-50 µM, time 6.0 hrs
T1 sequence (whole entry): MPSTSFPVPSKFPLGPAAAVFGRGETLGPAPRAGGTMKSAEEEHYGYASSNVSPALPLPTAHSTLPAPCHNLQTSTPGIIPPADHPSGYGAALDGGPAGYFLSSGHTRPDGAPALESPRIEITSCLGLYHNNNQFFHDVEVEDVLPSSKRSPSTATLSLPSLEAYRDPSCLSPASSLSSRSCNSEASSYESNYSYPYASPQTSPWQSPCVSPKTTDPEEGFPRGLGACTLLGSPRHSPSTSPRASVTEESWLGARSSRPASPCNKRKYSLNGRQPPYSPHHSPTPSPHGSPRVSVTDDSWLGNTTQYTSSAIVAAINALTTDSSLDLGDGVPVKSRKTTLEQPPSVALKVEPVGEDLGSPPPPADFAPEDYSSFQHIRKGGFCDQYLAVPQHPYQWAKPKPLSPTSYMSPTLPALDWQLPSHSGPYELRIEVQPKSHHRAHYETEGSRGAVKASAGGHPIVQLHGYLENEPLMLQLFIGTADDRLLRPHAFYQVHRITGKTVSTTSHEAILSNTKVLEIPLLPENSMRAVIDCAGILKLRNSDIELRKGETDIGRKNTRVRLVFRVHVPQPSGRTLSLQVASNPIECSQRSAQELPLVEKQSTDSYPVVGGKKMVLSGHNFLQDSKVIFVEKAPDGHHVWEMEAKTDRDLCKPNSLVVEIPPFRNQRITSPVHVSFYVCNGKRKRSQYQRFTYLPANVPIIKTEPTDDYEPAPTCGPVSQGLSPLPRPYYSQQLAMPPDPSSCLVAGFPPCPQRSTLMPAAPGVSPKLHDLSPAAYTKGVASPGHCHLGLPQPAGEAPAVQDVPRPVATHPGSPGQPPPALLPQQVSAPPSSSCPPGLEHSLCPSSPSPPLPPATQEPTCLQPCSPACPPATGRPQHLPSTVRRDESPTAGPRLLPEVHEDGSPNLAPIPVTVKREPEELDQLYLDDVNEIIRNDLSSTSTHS
How it was run: (§1)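 HEK 293T cells (7.5 × 10⁴/well) co-transfected by CaCl₂ method with 100 ng 3xNFAT-luc and 1 ng pRLnull as transfection control. At 24 h, compound added for 2 h, then stimulated with 1 µM ionomycin, PMA and CaCl₂ for 4 h (20 ng/ml PMA and 2 mM CaCl₂ per figure legend). Luciferase read from crude extracts, relative to stimulated no-compound control (100%). Single doses 50 and 5 μM; dose-response 0.1–50 μM. IC50 by nonlinear regression; 3 experiments in triplicate.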

[2] = Toxicity in BALB/c mouse xenografted with mouse 4T1 cells assessed as effect on health conditions at 50 mg/kg, […]; type: organism-based; conditions: in vivo, ip
[3] = target: T1, Nuclear factor of activated T-cells, cytoplasmic 1 (Homo sapiens); assay: Inhibition of NFATC activity in human PBMC cells assessed as reduction of IL2 gene expression preincubated for 2 hrs followed by ionomycin/phorbol 12-myristate 13-acetate stimulation and measured after 4 hrs by RT-PCR analysis; type: cell-based; conditions: dose 2-50 µM, time 6.0 hrs, DDE = dose-dependent effect
How it was run: (§2)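 Isolated hPBMC treated with compound at 50, 10 and 2 μM for 2 h. Stimulated without washout with 1 μM ionomycin, 20 nM PMA and 10 mM CaCl₂ for 4 h. RNA extracted and 1 μg reverse-transcribed; qPCR run with UPL probes. Fold change by ΔΔCT. Mean ± SD of 3 independent experiments in triplicate.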

[4] = Toxicity in BALB/c mouse assessed as loss of body weight at 50 mg/kg, ip administered for 5 days and measured on day 7; type: organism-based; conditions: in vivo, 120 h, time 5 day
How it was run: (§3)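 BALB/c mice given 50 mg/kg ip daily, Monday to Friday, and killed on day seven. Monitored for macroscopic clinical signs, behavior, weight loss and general health.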

[5] = target: T1, Nuclear factor of activated T-cells, cytoplasmic 1 (Homo sapiens); assay: Inhibition of NFATC activity in human PBMC cells assessed as reduction of IFN gamma gene expression preincubated for 2 hrs followed by ionomycin/phorbol 12-myristate 13-acetate stimulation and measured after 4 hrs byRT-PCR analysis; type: cell-based; conditions: dose 2-50 µM, time 6.0 hrs, DDE = dose-dependent effect; how it was run: as §2
[6] = test system: CD4+ve Th; assay: Immunosuppressive activity in human CD4+ve Th cells assessed as inhibition of T cell proliferation […] by [3H]-thymidine incorporation based scintillation counter method; type: functional; conditions: dose <= 10.0 µM, DDE = dose-dependent effect
[7] = Toxicity in BALB/c mouse assessed as aberrant behavior at 50 mg/kg, ip administered for 5 days and measured on day 7; type: organism-based; conditions: in vivo, 120 h, time 5 day; how it was run: as §3
[8] = target: T1, Nuclear factor of activated T-cells, cytoplasmic 1 (Homo sapiens); assay: Inhibition of NFATC activity in HEK293T cells preincubated for 2 hrs followed by ionomycin/phorbol 12-myristate 13-acetate stimulation and measured after 4 hrs by luciferase reporter assay; type: cell-based; conditions: dose 0.1-50 µM, time 6.0 hrs, DDE = dose-dependent effect; how it was run: as §1
[9] = target: T1, Nuclear factor of activated T-cells, cytoplasmic 1 (Homo sapiens); assay: Inhibition of NFATC activity in human CD4+ T cells assessed as reduction of IFN gamma secretion preincubated for 2 hrs followed by anti-CD3/CD28 stimulation and measured after 48 hrs by ELISA; type: cell-based; conditions: CD4+ve Th
How it was run: (§4)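 Donor CD4⁺ T cells (1 × 10⁵/well) treated with 10 or 1 μM compound for 2 h. Compound left in place during activation with anti-CD3/CD28 beads (10 cells/bead). IL-2 and IFNγ measured by ELISA in supernatants after 48 h. Mean ± SEM.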

[10] = target: T1, Nuclear factor of activated T-cells, cytoplasmic 1 (Homo sapiens); assay: Inhibition of NFATC activity in human CD4+ T cells assessed as reduction of IL-2 secretion preincubated for 2 hrs followed by anti-CD3/CD28 stimulation and measured after 48 hrs by ELISA; type: cell-based; conditions: CD4+ve Th; how it was run: as §4
[11] = target: Protein phosphatase 3 catalytic subunit alpha (Homo sapiens) (UniProt Q08209); assay: Displacement of carboxyfluorescein labelled NFATc2 derived PRIEIT peptide from human CNAalpha (2 to 347 residues) at 10 to 100 uM preincubated for 15 mins followed by CF-PRIEIT addition and measured after 15 mins by fluorescence polarization assay; conditions: dose 10-100 µM, time 30.0 min
How it was run: (§5)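 FP competition assay: 10 µM human CNAα (residues 2–347) preincubated with compound for 15 min at rt. CF-tagged NFATc2 SPRIEIT peptide (10 nM) then added for a further 15 min. Read at excitation 485 nm / emission 535 nm. Triplicates from at least three independent experiments.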

[12] = Toxicity in BALB/c mouse assessed as clinical signs of abnormal constitution at 50 mg/kg, ip administered for 5 days and measured on day 7; type: organism-based; conditions: in vivo, 168 h, time 7 day; how it was run: as §3
[13] = Toxicity in BALB/c mouse xenografted with mouse 4T1 cells assessed as effect on body weight at 50 mg/kg, […]; type: organism-based; conditions: in vivo, ip
[14] = test system: 4T1; assay: Antitumor activity against mouse 4T1 cells xenografted in BALB/c mouse assessed as decrease in tumor weight at 50 mg/kg, ip measured after 15 days; conditions: time 15.0 day
[15] = target: Protein phosphatase 3 catalytic subunit alpha (Homo sapiens) (UniProt Q08209); assay: Displacement of carboxyfluorescein labelled NFATc2 derived PRIEIT peptide from human CNAalpha (2 to 347 residues) at 10 uM preincubated for 15 mins followed by CF-PRIEIT addition and measured after 15 mins by fluorescence polarization assay; conditions: time 30.0 min; how it was run: as §5
[16] = target: Protein phosphatase 3 catalytic subunit alpha (Homo sapiens) (UniProt Q08209); assay: Displacement of carboxyfluorescein labelled NFATc2 derived PRIEIT peptide from human CNAalpha (2 to 347 residues) at 100 uM preincubated for 15 mins followed by CF-PRIEIT addition and measured after 15 mins by fluorescence polarization assay; conditions: time 30.0 min; how it was run: as §5
[17] = target: T1, Nuclear factor of activated T-cells, cytoplasmic 1 (Homo sapiens); assay: Inhibition of NFATC activity in HEK293T cells at 50 uM preincubated for 2 hrs followed by ionomycin/phorbol 12-myristate 13-acetate stimulation and measured after 4 hrs by luciferase reporter assay; type: cell-based; conditions: time 6.0 hrs; how it was run: as §1
[18] = test system: 4T1; assay: Anti-angiogenesis activity against mouse 4T1 cells xenografted in BALB/c mouse at 5 mg/kg, ip measured after 15 days by anti-CD31 staining based immunohistochemistry analysis; type: functional, organism-based; conditions: time 15.0 day
[19] = Toxicity in BALB/c mouse xenografted with mouse 4T1 cells assessed as effect on body weight at 5 mg/kg, […]; type: organism-based; conditions: in vivo, ip, 120 h, time 5 day
[20] = Toxicity in BALB/c mouse xenografted with mouse 4T1 cells assessed as effect on health conditions at 5 mg/kg, […]; type: organism-based; conditions: in vivo, ip, time 5 day
[21] = test system: 4T1; assay: Antitumor activity against mouse 4T1 cells xenografted in BALB/c mouse assessed as decrease in tumor weight at 50 mg/kg, ip measured after 15 days; type: functional, organism-based; conditions: time 15.0 day
How it was run: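 Female BALB/c mice (8 weeks, 18–19 g) given 0.5 × 10⁶ 4T1 cells in 1:1 DMEM/Matrigel into the number four mammary fat pad. Treatment began at day 11, once tumors exceeded 100 mm³, with randomization to groups of 9–10. Dosing was ip, daily Monday to Friday, for 15 days with DMSO vehicle. Tumors were then excised and weighed; body weight and health were followed.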

[22] = test system: 4T1; assay: Anti-angiogenesis activity against mouse 4T1 cells xenografted in BALB/c mouse at 50 mg/kg, ip measured after 15 days by anti-CD31 staining based immunohistochemistry analysis; type: functional, organism-based; conditions: time 15.0 day

## Cc1ccc(C(=O)NCC(=O)Nc2cc(S(=O)(=O)Nc3ccc(Cl)cc3)ccc2Cl)s1
[1]
  inhibition: 80%
[2]
  Activity: Non-Toxic
[3]
  Activity: Dde
[4]
  Activity: Non-Toxic
[5]
  Activity: Dde
[6]
  Activity: Dde
[7]
  Activity: Non-Toxic
[8]
  inhibition: Dde
[9]
  inhibition: Active
[10]
  inhibition: Active
[11]
  Activity: Active
[12]
  Activity: Non-Toxic
[13]
  Activity: Non-Toxic
[14]
  Activity: Active

## CS(=O)(=O)NCc1cccc(NC(=O)Cc2ccsc2)c1
[15]
  Activity: Active
[16]
  Activity: Active
[17]
  inhibition: 60%

## C=CC[C@@H]1/C=C(\C)C[C@H](C)C[C@H](OC)[C@H]2O[C@@](O)(C(=O)C(=O)N3CCCC[C@H]3C(=O)O[C@H](/C(C)=C/[C@@H]3CC[C@@H](O)[C@H](OC)C3)[C@H](C)[C@@H](O)CC1=O)[C@H](C)C[C@@H]2OC [TACROLIMUS ANHYDROUS]
[18]
  Activity: Active
[19]
  Activity: Non-Toxic
[20]
  Activity: Non-Toxic
[21]
  Activity: Active

## CS(=O)(=O)NCc1cccc(NC(=O)c2csc3ccccc23)c1
[1]
  inhibition: 80%
[3]
  Activity: Dde
[5]
  Activity: Dde
[6]
  Activity: Dde
[8]
  inhibition: Dde
[16]
  Activity: Active
[9]
  inhibition: Active
[10]
  inhibition: Active

## CCc1ccc(C(=O)NCC(=O)Nc2cccc(S(=O)(=O)NCC(=O)O)c2)cc1
[17]
  inhibition: 60%
[11]
  Activity: Active

## CCc1ccc(C(=O)Nc2cccc(CNS(C)(=O)=O)c2)cc1
[16]
  Activity: Active
[17]
  inhibition: 60%

## O=C(O)CNS(=O)(=O)c1cccc(NC(=O)CNC(=O)c2csc3ccccc23)c1
[17]
  inhibition: 60%
[11]
  Activity: Active

## O=C(CNC(=O)c1ccc2[nH]ccc2c1)Nc1cccc(S(=O)(=O)N2CCCCC2)c1
[8]
  inhibition: Dde
[17]
  inhibition: 60%
[11]
  Activity: Active

## CS(=O)(=O)NCc1cccc(NC(=O)c2ccc3[nH]ccc3c2)c1
[1]
  inhibition: 80%
[2]
  Activity: Non-Toxic
[3]
  Activity: Dde
[4]
  Activity: Non-Toxic
[5]
  Activity: Dde
[6]
  Activity: Dde
[7]
  Activity: Non-Toxic
[8]
  inhibition: Dde
[15]
  Activity: Active
[16]
  Activity: Active
[9]
  inhibition: Active
[10]
  inhibition: Active
[11]
  Activity: Active
[22]
  Activity: Active
[12]
  Activity: Non-Toxic
[13]
  Activity: Non-Toxic
[14]
  Activity: Active

## O=C(O)CNS(=O)(=O)c1cccc(NC(=O)CNC(=O)c2cnc3ccccc3c2)c1
[17]
  inhibition: 60%
[11]
  Activity: Active

## O=C(O)CNS(=O)(=O)c1cccc(NC(=O)CNC(=O)Cc2ccsc2)c1
[17]
  inhibition: 60%
[11]
  Activity: Active

## O=C(O)CNS(=O)(=O)c1cccc(NC(=O)CNC(=O)OCc2ccccc2)c1
[17]
  inhibition: 60%
[11]
  Activity: Active

## CNc1ccc(C(=O)NCC(=O)Nc2cccc(S(=O)(=O)NCC(=O)O)c2)cc1
[17]
  inhibition: 60%
[11]
  Activity: Active
